Assay [1] in a line: S. cerevisiae growth inhibition in permissive medium (OD615), pilot counter-assay for S. cerevisiae lifespan shortening project, permissive growth control (AID 705;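 active means growth inhibition above 25% in both replicates, a cutoff set 3 SD above the mean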). The conditions noted are these: OD615, 24 h, at 10 µM, stronger effect = higher value. Summed up:
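System – S. cerevisiae with engineered DeaD lifespan system · Buffer or medium – SC raffinose/galactose permissive medium · Schedule – cells pre-grown 4 h, then 24 h compound exposure, 30 °C humidified · Technique – culture turbidity as optical density at 615 nm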

Assay [2] in a line: S. cerevisiae growth inhibition in restrictive medium, OD615, pilot screen, restrictive growth control, yeast lifespan reduction project (AID 706;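 active means growth inhibition above a set limit, 3 SD over mean compound inhibition, in both replicates, cut at about 43% in these data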;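 further: modified DeaD lifespan yeast strain shifted to restrictive glucose medium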). The conditions noted are these: OD615, 48 h, at 10 µM, stronger effect = higher value. Summed up: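 Material: engineered S. cerevisiae DeaD strain / Medium: glucose-based CSMM-D restrictive medium / Compound: single dose of 10 µM compound final, 0.25% DMSO / Timing: 4 h pre-incubation, 48 h exposure at 30 °C / Technique: OD615 absorbance reading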

The nature of assay [3]: doxorubicin toxicity protection in MRP-1 cells – H69AR cells, CellTiter-Glo, duplicate, MRP-1 activator project, pilot screen (AID 807;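 active means viability increase at or above a cutoff of the median across tested compounds plus 3 SD, cut at about 8.5% in these data, passing the limit was not always enough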;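 further: compound pretreatment 18-22 h then 72 h combined with doxorubicin; 0% = doxorubicin alone and 100% = vehicle without doxorubicin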). The conditions noted are these: H69AR viability with doxorubicin, CellTiter-Glo luminescence; at 10 µM; stronger effect = higher value. Background: Cellular ATP, detected with luciferase, serves as a proxy for viable cell number.
A short description of assay [4]: viability of HCT116 without oncogenic beta-catenin – human colon tumor cells, pilot screen (AID 823).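 Further: 0% = wells killed by 20 µM Hyamine and 100% = untreated DMSO cell wells.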 The conditions noted are these: HCT116 beta-catenin knockout viability, CellTiter-Glo, 60 h; at 10 µM; stronger effect = lower value.
Assay [5] can be described thus: viability of PTEN-null HCT116 cells – cell-based, HCT116 clonal line, CellTiter-Glo, pilot screen (AID 824;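 active means viability at or below 27.92% in each of two runs, the all-compound median minus 4 SD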;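 further: 0% = 20 µM Hyamine control and 100% = vehicle cell control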). The conditions noted are these: HCT116 PTEN-deleted viability, 60 h, at 10 µM, stronger effect = lower value.
A short description of assay [6]: RAM pathway blockade in budding yeast – dse1pr::URA3 reporter, 5-FOA selection, pilot screen (AID 869;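 active means inhibition over a set limit, the all-compound mean plus 3 SD, in both replicate runs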;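 further: 0% = DMSO wells with no growth and 100% = 10 µM 1-NA-PP1 with full growth; RAM network block rescues cells from 5-FOA so hits raise OD615 growth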). The conditions noted are these: S. cerevisiae dse1pr::URA3 5-FOA growth, OD615, 2 d; at 10 µM; stronger effect = higher value; strain carries analog-sensitive mutant Cbk1 kinase.
The nature of assay [7]: RAM signaling pathway blockade in yeast – S. cerevisiae, Pdr1DBD-CYC8 efflux-inhibited sensitized strain, primary screen (AID 1298;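 active means RAM network inhibition above 8.4% in each of two replicates, 3 SD over the compound average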;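 further: 0% = DMSO untreated cells without growth and 100% = 10 µM 1-NA-PP1 full growth; higher means more yeast growth rescued from 5-FOA killing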). The conditions noted are these: S. cerevisiae cbk1-as DSE1-URA3 strain, 5-FOA growth OD615, 2 d; at 50 µM; stronger effect = higher value.

Each structure is given as a SMILES string. Values without a mark were called inactive. Results filed as inconclusive are left out. Active and inactive are the calls of the source.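 How the source made its calls, unless noted: active means cell viability at or below a set limit in both duplicate runs, the limit being the all-compound median minus 4 SD (cut at about 23% in these data, passing the limit was not always enough); inconclusive means no clear call, values can overlap the other calls; inactive means the rest.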

One may read the viability as a read-out of living cells in per cent, often relative to untreated cells. The term inhibition denotes the drop in the measured response relative to a control, in per cent. With `O=C(CCS(=O)(=O)c1ccccc1)Nc1nc(-c2ccccn2)cs1`, the growth inhibition is -9.64% in assay [1] and -13.3% in assay [2]. Further, the viability increase in assay [3] is -8.92%. In addition, the values for the viability in assay [4] and in assay [5] were 8.11% (active) and 6.03% (active), respectively. The inhibition in assay [6] is 1.85%. The RAM network inhibition in assay [7] was 3.99%.

For the compound `CC(=O)N1CCN(c2ccc(NCc3ccc(C)s3)cc2)CC1`, the growth inhibition in assay [1] was -5.79%; in assay [2], 8.29%. The viability increase in assay [3] was -2.32%. For the same compound, the values for the viability in assay [4] and in assay [5] were 99% and 95%, respectively. The inhibition in assay [6] was 1.92%. Also, the RAM network inhibition in assay [7] was 7.94%.

On to `CCOc1ccc(NC(=O)N(C2CCCCC2)C2CCN(C(C)=O)CC2)cc1`, for which the results for the growth inhibition in assay [1] and in assay [2] were -8.37% and 6.87%, respectively. Also, the viability increase in assay [3] is -0.8%. The figures for the viability in assay [4] and in assay [5] were 102% and 100%, respectively. In assay [6], the inhibition is 0.795%. Moreover, in assay [7], the RAM network inhibition was 3.05%.

For `O=C(c1ccc(N2CCCCS2(=O)=O)cc1)N1CCN(c2ccc(N3CCOCC3)nn2)CC1`, the growth inhibition in assay [1] is 3.18%; in assay [2] it was 14.7%. In addition, in assay [3], the viability increase is -0.03%. Moreover, the viability was 105% in assay [4] and 106% in assay [5]. Also, in assay [6], the inhibition was 0.09%. Moreover, the RAM network inhibition in assay [7] was 1.25%.

Take `CC(C)C(=O)N1CCN(c2ccccc2N)CC1`: the growth inhibition in assay [1] is -9.49%; in assay [2], -20.2%. Besides, the viability increase in assay [3] was -1.42%. In addition, the viability was 102% in assay [4] and 95.8% in assay [5]. For the same compound, in assay [6], the inhibition was 1.55%. Besides, in assay [7], the RAM network inhibition is 1.34%.

Consider `O=C(Nc1nc(-c2ccc3c(c2)OCO3)cs1)C1COc2ccccc2O1` (centres undefined), for which the growth inhibition in assay [1] is 0.51%; in assay [2], 3.12%. Moreover, the viability increase in assay [3] is 1.56%. The viability is 99.8% in assay [4] and 88.9% in assay [5]. Besides, the inhibition in assay [6] is 2.81%. For the same compound, the RAM network inhibition in assay [7] is 4.11%.

As to `COc1ccc(C)cc1NC(=O)CSc1nnc(-c2ccco2)n1Cc1ccco1`, the growth inhibition is -0.8% in assay [1] and 10.4% in assay [2]. In assay [3], the viability increase is -2.06%. The viability is 99.8% in assay [4] and 90.8% in assay [5]. Also, the inhibition in assay [6] is 2.08%. Besides, in assay [7], the RAM network inhibition was 6.62%.

Consider `COc1ccc(C2CC(c3ccccc3C)n3nc(N)nc3N2)cc1` (centres undefined), for which the results for the growth inhibition in assay [1] and in assay [2] were 1.94% and 17.8%, respectively. The viability increase in assay [3] was 0.56%. The viability is 96.1% in assay [4] and 87.6% in assay [5]. Further, the inhibition in assay [6] was 2.3%. For the same compound, in assay [7], the RAM network inhibition was 1.89%.

As for `O=C(NCCN1CCc2ccccc2C1)Nc1ccc(F)cc1`, the growth inhibition is -4.88% in assay [1] and -2.83% in assay [2]. In assay [3], the viability increase was -3.99%. In addition, the viability in assay [4] is 105%; in assay [5], 100%. Besides, the inhibition in assay [6] was 2.19%. In addition, the RAM network inhibition in assay [7] is 2.62%.

`Cn1c2c(c(=O)n(C)c1=O)C(c1cc3c(cc1Br)OCO3)CC(=O)N2` (centres undefined): the growth inhibition in assay [1] was -4.86%; in assay [2], -4.15%. The viability increase in assay [3] is -0.66%. Moreover, the figures for the viability in assay [4] and in assay [5] were 105% and 99%, respectively. For the same compound, the inhibition in assay [6] was -0.625%. In addition, in assay [7], the RAM network inhibition is 4.1%.

Consider `CN(C)c1nc(Oc2ccc(C(=O)OCC(=O)Nc3ccccc3)cc2)nc(N(C)C)n1`, for which the results for the growth inhibition in assay [1] and in assay [2] were 5.09% and 5.01%, respectively. Moreover, in assay [3], the viability increase was -3.31%. Also, the viability in assay [4] is 95.6%; in assay [5], 94.3%. The inhibition in assay [6] was 2.15%. The RAM network inhibition in assay [7] is 1.24%.

As to `COc1ccc(NC(=O)CSc2nnc(-c3ccc(C)cc3)n2N)cc1`, the growth inhibition in assay [1] was -3.98%; in assay [2], -4.99%. Besides, the viability increase in assay [3] was 0.54%. For the same compound, the values for the viability in assay [4] and in assay [5] were 100% and 92.8%, respectively. In addition, in assay [6], the inhibition was 1.1%. Also, the RAM network inhibition in assay [7] was 2.69%.

Take `CCN1CCn2c3c(c4cc(C)ccc42)CCCC31` (centres undefined): the growth inhibition in assay [1] was -4.94%; in assay [2], -6.53%. For the same compound, the viability increase in assay [3] was -2.11%. Further, the viability in assay [4] was 80.1%; in assay [5], 74.9%. In addition, in assay [6], the inhibition was 0.895%. Besides, the RAM network inhibition in assay [7] is 0.21%.

`COc1ccc(CN(C)C2CCCCC2)cc1`: the growth inhibition in assay [1] was -16.4%; in assay [2], -4.68%. For the same compound, the viability increase in assay [3] is 0.58%. Besides, the results for the viability in assay [4] and in assay [5] were 95.9% and 99%, respectively. The inhibition in assay [6] was 1.12%. Moreover, in assay [7], the RAM network inhibition was 4.95%.

For `CCCCOC(=O)CCc1n[nH]c(=O)[nH]c1=O`, the growth inhibition was -11.1% in assay [1] and -17.6% in assay [2]. Further, in assay [3], the viability increase was -1.14%. Moreover, the viability was 99.8% in assay [4] and 99% in assay [5]. Further, the inhibition in assay [6] was 2.12%. Moreover, the RAM network inhibition in assay [7] is 2.93%.

Regarding `c1ccc(CNc2nc3ccccc3[nH]2)cc1`, the values for the growth inhibition in assay [1] and in assay [2] were -4.7% and 2.9%, respectively. In assay [3], the viability increase is -5.29%. The viability in assay [4] was 75.8%; in assay [5] it was 80.7%. In addition, the inhibition in assay [6] is 1.3%. Besides, the RAM network inhibition in assay [7] was 0.44%.

For the compound `O=C(c1ccccc1)N1CCN(C2CC(=O)N(CCc3ccccc3)C2=O)CC1` (centres undefined), the growth inhibition was -3.21% in assay [1] and 4.64% in assay [2]. The viability increase in assay [3] was 1.3%. The viability was 96.8% in assay [4] and 100% in assay [5]. In assay [6], the inhibition is 2.52%. Besides, in assay [7], the RAM network inhibition was 4.98%.

Values taken from PubChem BioAssay.
